According to ChEMBL document CHEMBL1811829, “Discovery of selective indole-based prostaglandin D₂ receptor antagonist” (Bioorg Med Chem, 2011):

Legend:
[1] = target: Prostaglandin E2 receptor EP2 subtype (Mus musculus, UniProt Q62053); test: Displacement of [3H]-PGE2 from mouse EP2 receptor expressed in CHO cells after 60 mins by liquid scintillation counting; format: cell-based
Procedure, shortened: (§1)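 Membranes from CHO cells stably expressing mEP1, mEP2, mEP3a, mEP4 or mFP were used. The radioligand was 2.5 nM [³H]PGE₂ for EP receptors and 2.5 nM [³H]PGF2α for FP. Buffer was 10 mM KH₂PO₄–KOH pH 6.0 with 1 mM EDTA, 10 mM MgCl₂ and 100 mM NaCl. Incubation was at room temperature, 20 min for mEP1 and 60 min for the others. Samples were filtered on GF/B, washed with phosphate/NaCl pH 6.0, dried 60 min at 60 °C and scintillation counted.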

[2] = target: Prostaglandin F2-alpha receptor (Mus musculus, UniProt P43117); test: Displacement of [3H]-PGF2-alpha from mouse FP receptor expressed in CHO cells after 60 mins by liquid scintillation counting; format: cell-based; procedure, shortened: as §1
Prostaglandin F2-alpha receptor, sequence (P43117 whole entry): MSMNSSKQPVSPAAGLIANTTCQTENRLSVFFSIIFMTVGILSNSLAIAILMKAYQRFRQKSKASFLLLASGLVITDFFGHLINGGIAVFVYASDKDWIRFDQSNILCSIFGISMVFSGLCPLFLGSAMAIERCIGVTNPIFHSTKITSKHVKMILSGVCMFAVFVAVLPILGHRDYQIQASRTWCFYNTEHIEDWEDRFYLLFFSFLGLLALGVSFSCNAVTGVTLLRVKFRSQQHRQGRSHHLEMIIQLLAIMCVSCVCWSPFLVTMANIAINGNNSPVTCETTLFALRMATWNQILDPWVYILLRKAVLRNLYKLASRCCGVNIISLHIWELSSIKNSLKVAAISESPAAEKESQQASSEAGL

Thromboxane A2 receptor = target: T1, Thromboxane A2 receptor (Homo sapiens, UniProt P21731); test: Displacement of [3H]-SQ29548 from human TP receptor expressed in CHO cells after 30 mins by liquid scintillation counting; format: cell-based
T1 sequence (P21731 whole entry): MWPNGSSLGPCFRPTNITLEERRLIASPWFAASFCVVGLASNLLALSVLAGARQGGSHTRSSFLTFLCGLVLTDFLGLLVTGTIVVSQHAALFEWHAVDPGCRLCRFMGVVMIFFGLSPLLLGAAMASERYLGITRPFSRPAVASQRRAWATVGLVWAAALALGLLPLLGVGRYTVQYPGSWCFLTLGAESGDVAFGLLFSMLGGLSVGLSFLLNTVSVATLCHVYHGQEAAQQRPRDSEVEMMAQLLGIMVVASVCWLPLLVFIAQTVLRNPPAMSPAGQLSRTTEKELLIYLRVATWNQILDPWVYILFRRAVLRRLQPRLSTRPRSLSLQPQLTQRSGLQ
Procedure, shortened: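 Membranes from CHO cells expressing hTP were incubated with 5.0 nM [³H]-SQ29548 and compounds at various concentrations. Buffer was 10 mM Tris–HCl pH 7.5 with 100 mM NaCl, for 30 min at room temperature. Samples were filtered on GF/B, washed with the same buffer, dried 60 min at 60 °C and scintillation counted. Nonspecific binding was set with excess unlabeled SQ29548.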

[3] = target: T2, Prostaglandin E2 receptor EP1 subtype (Mus musculus, UniProt P35375); test: Displacement of [3H]-PGE2 from mouse EP1 receptor expressed in CHO cells after 20 mins by liquid scintillation counting; format: cell-based; procedure, shortened: as §1
T2 sequence (P35375 whole entry): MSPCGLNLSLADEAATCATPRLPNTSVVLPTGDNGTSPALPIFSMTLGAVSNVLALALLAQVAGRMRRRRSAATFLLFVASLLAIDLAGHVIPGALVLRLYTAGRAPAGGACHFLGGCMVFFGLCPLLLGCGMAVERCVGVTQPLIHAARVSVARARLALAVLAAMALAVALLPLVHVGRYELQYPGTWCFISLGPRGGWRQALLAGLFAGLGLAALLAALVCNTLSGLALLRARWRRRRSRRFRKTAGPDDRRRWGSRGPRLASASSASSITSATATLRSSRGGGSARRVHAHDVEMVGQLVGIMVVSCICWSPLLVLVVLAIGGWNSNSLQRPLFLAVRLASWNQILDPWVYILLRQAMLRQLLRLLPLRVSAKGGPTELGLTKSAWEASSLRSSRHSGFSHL

Cavia porcellus [4] = test: Inhibition of OVA-induced vascular permeability in guinea pig conjunctiva at 3 mg/kg, po administered 1 hr before antigen challenge measured after 30 mins; format: functional
Procedure, shortened: (§2)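 Male Hartley guinea pigs were sensitized i.p. with OVA (1 mg) plus inactivated Bordetella pertussis. Two weeks later they were challenged with topical OVA (1%, 20 µL/eye), followed at once by Evans blue (20 mg/kg iv). Compound was given orally 1 h before challenge. After 30 min, conjunctiva was removed and extracted in DMF at 37 °C. Dye was read at 620 nm against a standard curve.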

[5] = target: T3, Prostaglandin E2 receptor EP3 subtype (Mus musculus, UniProt P30557); test: Displacement of [3H]-PGE2 from mouse EP3 receptor expressed in CHO cells after 60 mins by liquid scintillation counting; format: cell-based; procedure, shortened: as §1
T3 sequence (P30557 whole entry): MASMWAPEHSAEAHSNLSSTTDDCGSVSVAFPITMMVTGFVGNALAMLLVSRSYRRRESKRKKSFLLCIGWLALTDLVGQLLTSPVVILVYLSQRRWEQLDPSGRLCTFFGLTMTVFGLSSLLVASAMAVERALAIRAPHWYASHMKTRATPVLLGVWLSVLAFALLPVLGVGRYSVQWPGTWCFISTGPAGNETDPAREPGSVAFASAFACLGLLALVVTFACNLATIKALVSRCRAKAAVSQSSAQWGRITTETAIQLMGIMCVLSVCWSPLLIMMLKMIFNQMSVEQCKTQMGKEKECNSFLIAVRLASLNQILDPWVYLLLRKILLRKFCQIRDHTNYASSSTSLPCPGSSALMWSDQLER

[6] = target: T4, Prostaglandin D2 receptor (Mus musculus, UniProt P70263); test: Displacement of [3H]-PGD2 from mouse DP receptor expressed in CHO cells after 20 mins by liquid scintillation counting; format: cell-based
T4 sequence (P70263 whole entry): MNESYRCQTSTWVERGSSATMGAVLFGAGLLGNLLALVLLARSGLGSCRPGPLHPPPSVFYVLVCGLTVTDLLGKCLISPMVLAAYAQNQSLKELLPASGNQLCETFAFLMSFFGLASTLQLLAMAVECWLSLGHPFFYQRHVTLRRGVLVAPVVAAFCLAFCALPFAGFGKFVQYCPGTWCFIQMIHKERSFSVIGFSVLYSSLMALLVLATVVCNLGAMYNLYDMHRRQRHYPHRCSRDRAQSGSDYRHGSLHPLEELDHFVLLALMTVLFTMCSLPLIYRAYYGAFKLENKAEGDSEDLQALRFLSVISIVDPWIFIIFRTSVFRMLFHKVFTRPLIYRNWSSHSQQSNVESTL
Procedure, shortened: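 Membranes from CHO cells stably expressing mDP were incubated with 2.5 nM [³H]PGD₂ and compounds at various concentrations. Buffer was 25 mM HEPES–NaOH pH 7.4 with 1 mM EDTA, 5 mM MgCl₂ and 10 mM MnCl₂, for 20 min at room temperature. Samples were filtered on GF/B and washed with Tris–HCl pH 7.4, NaCl, 0.01% BSA. Filters were dried 60 min at 60 °C and read by scintillation counting. Nonspecific binding was set with excess unlabeled PGD₂.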

Prostacyclin receptor = Prostacyclin receptor (Homo sapiens, UniProt P43119); test: Displacement of [3H]-Iloprost from human IP receptor expressed in CHO cells after 30 mins by liquid scintillation counting; format: cell-based
Prostacyclin receptor, sequence (P43119 whole entry): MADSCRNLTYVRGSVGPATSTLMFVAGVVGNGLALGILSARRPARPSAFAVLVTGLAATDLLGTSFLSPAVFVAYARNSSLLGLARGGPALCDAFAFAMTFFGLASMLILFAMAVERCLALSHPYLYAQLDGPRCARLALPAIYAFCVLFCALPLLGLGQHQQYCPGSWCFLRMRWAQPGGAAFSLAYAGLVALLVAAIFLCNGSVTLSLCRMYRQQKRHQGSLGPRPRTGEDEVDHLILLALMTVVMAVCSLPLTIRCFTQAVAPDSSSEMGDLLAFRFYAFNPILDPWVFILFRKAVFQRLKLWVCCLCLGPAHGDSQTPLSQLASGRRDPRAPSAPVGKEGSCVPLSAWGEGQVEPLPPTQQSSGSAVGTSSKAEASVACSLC
Procedure, shortened: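 Membranes from CHO cells expressing hIP were incubated with 5.0 nM [³H]Iloprost and compounds at various concentrations. Buffer was 50 mM Tris–HCl pH 7.5 with 1 mM EDTA and 10 mM MgCl₂, for 30 min at room temperature. Samples were filtered on GF/B, washed with 10 mM Tris–HCl/100 mM NaCl pH 7.5, dried 60 min at 60 °C and scintillation counted.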

[7] = target: T4, Prostaglandin D2 receptor; test: Antagonist activity at mouse DP receptor expressed in CHO cells assessed as inhibition of PGD2-induced cAMP accumulation after 10 mins by enzyme immunoassay in the presence of 0.1% BSA; format: functional, cell-based
Procedure, shortened: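 CHO cells stably expressing mDP were seeded at 1 × 10⁵ cells/well and grown 2 days. They were preincubated about 10 min at 37 °C in MEM with Diclofenac, then given assay medium (MEM, 0.1% BSA, 1 mM IBMX, Diclofenac). Test compound at various concentrations plus 10 nM PGD₂ was added for 10 min at 37 °C. The reaction was stopped with ice-cold 10% TCA and TCA was extracted. cAMP was measured by EIA. IC50 came from cAMP relative to the PGD₂-only maximum.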

[8] = target: Prostaglandin E2 receptor EP4 subtype (Mus musculus, UniProt P32240); test: Displacement of [3H]-PGE2 from mouse EP4 receptor expressed in CHO cells after 60 mins by liquid scintillation counting; format: cell-based; procedure, shortened: as §1
Prostaglandin E2 receptor EP4 subtype, sequence (P32240 whole entry): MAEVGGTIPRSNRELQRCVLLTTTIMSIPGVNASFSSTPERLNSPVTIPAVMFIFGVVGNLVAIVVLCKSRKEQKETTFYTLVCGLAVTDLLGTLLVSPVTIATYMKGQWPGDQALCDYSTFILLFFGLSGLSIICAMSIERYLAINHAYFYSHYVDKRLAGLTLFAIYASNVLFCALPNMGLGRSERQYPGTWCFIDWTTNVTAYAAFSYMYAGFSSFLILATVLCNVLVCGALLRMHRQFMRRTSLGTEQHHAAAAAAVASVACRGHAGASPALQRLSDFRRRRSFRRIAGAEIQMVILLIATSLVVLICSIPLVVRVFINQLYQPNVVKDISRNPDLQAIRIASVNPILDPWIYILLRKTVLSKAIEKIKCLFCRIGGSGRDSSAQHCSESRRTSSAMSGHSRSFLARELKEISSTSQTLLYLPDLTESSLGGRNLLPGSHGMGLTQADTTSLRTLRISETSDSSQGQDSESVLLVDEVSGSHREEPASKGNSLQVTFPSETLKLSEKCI

Cavia porcellus [9] = test: Inhibition of OVA-induced vascular permeability in guinea pig conjunctiva at 1 mg/kg, po administered 1 hr before antigen challenge measured after 30 mins; format: functional; procedure, shortened: as §2

Prostaglandin E2 receptor EP2 subtype, sequence (Q62053 whole entry): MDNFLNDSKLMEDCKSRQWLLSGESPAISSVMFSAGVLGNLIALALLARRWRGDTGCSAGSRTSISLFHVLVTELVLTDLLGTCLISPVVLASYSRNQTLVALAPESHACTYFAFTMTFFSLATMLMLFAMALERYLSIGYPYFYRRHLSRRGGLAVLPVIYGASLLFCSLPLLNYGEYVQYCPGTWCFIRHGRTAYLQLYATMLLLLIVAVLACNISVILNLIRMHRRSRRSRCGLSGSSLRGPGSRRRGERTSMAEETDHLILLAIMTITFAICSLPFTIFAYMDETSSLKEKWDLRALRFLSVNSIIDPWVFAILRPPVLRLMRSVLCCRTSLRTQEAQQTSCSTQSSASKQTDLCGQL

Structure (SMILES) | Ki [1] [µM] | Ki [2] [µM] | IC50 (Thromboxane A2 receptor) [µM] | Ki [3] [µM] | inhibition in vivo at 3 mg/kg (Cavia porcellus [4]) [%] | Ki [5] [µM] | Ki [6] [µM] | Ki (Prostacyclin receptor) [µM] | IC50 [7] [µM] | Ki [8] [µM] | inhibition in vivo at 1 mg/kg (Cavia porcellus [9]) [%] | Ki (Thromboxane A2 receptor) [µM]
Cc1cc(OC[C@@H]2CN(C)c3ccccc3O2)ccc1C(=O)n1c(C)c(CC(=O)O)c2ccccc21 | 0.5 | 2.6 | > 10 | 2.9 | 29 | 3.6 | 0.0035 | 0.13 | 0.0011 | > 10 |  | 
Cc1c(CC(=O)O)c2ccccc2n1C(=O)c1ccc(OC[C@@H]2CN(C)c3ccccc3O2)cc1Cl | 0.6 |  |  | > 10 | 48 | > 10 | 0.0044 | 0.092 | 0.0022 | > 10 |  | 
Cc1c(CC(=O)O)c2cc(F)ccc2n1C(=O)c1ccc(OC[C@@H]2CN(C)c3ccccc3O2)cc1Cl | 0.37 | 1.2 | > 10 | > 10 | 52 | 3.2 | 0.0052 | 0.2 | 0.0016 | 4.1 |  | 
CCN1c2ccccc2C[C@@H]1COc1ccc(C(=O)n2c(C)c(CC(=O)O)c3ccccc32)c(C)c1 | 2.7 | 1.4 | 7.6 | > 10 |  | 2.8 | 0.0048 | 2.2 | 0.0022 | 1.6 | 42 | 
Cc1cc2c(CC(=O)O)cccc2n1C(=O)c1ccc(OC[C@@H]2CN(C)c3ccccc3O2)cc1 |  | 3.1 |  |  | 41 |  | 0.016 | 0.037 | 0.0024 | > 10 | 23 | 0.26
